Measurements taken from the RNAGym collection of RNA variant scans (doi:10.1126/science.aae0568).
This sample holds only a part of the variants without activity.

B1: tRNA (parent)
chain: GUUCCGUUGGCGUAAUGGUAACGCGUCUCCCUCCUAAGGAGAAGACUGCGGGUUCGAGUCCCGUACGGAACG

Variants of: B1
Assay: yeast fitness relative to wild type (ratio to wild type); higher = fitter; tRNA-Arg(CCU), competitive growth, 37 C, YPD
Summary of the method: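 For this measurement, the tRNA-Arg(CCU) gene was varied by chemical synthesis at a 3% per-site mutation rate across 69 sites, and each variant was placed at the native genomic locus in Saccharomyces cerevisiae. The pooled strains went through a 24-hour competition in YPD at 37°C in six parallel replicates, with amplicons from start and end populations read by 100-nucleotide paired-end sequencing. Darwinian fitness relative to wild type followed from the change in each genotype's frequency. Genotypes needed ≥ 100 starting reads, and estimates < 0.5 were set to 0.5.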

Variant	yeast fitness
GUUACGUUGGCGUAAUGGUAACGCGUCUCCCCCCUAAGGUGAAGACUGCGGGUUCGAGUCCCGUACGGAACG [C4A U32C A40U]	0.517
GUUACGUUGGCGUAAUGGUAACGCGUCUCCCCCCUAAGGAGAAGACUGCGGGUUCGAGUCCCGUAUGGAACG [C4A U32C C66U]	0.707
GUUACGUUGGCGUAAUGGUAACGCGUCUCCCUCCCAAGGAGAAGACUGCGGGUUCGAGUCCCGUAAGGAACG [C4A U35C C66A]	≤ 0.5
GUUACGUUGGCGUAAUGGUAACGCGUCUCCCUCCUAAGGAGAAGACUGCGGGCUCGAGUCCCGUACGGAACG [C4A U53C]	0.691
GUUGCGUUGGCGUCAUGGUAACGCGUCUCCCUCCUAAGGAGAAGACUGCCGGUUCGAGUCCGGUACGGAACG [C4G A14C G50C C62G]	≤ 0.5
GUUGCGUUGGCGUAUUGGUAGCGCGUCUCCCUCCUAAGGAGAAGACUGCGGGUUCAAGUCCCGUACGGAACG [C4G A15U A21G G56A]	0.626
GUUACGUUGGCGUAAUGGUAACGCGUCUCCCUCCAAUGGAGAAGACUGCGGGUUCGAGUCCCGUACGGAACG [C4A U35A A37U]	≤ 0.5
GUUGCGUUGGCGUCAUGGUAACGCGUCUCCCUCCUAAGGAGGAGACUGCGGGUUCGAGUCCCGUACGGAACG [C4G A14C A42G]	≤ 0.5
GUUGCGUUGGCGUUAUGGUAACGCGUCUCCCUCUUAAGGAGAAGACUGCGGGUUCGAGUCCCGUACGGAACG [C4G A14U C34U]	0.591
GUUACGUUGGCGUAAUGGUAACGCGUCUCCCUCCUAAGGAGAAGACACCGGGUUCGAGUCCCGUACGGAACG [C4A U47A G48C]	0.559
GUUACGUUGGCGUAAUGGUAACGCGUCUCCCCCCUAAGGAGACGACUGCGGGUUCGAGUCCCGUACGGAACG [C4A U32C A43C]	0.57
GUUGCGUUGGCGUGAUGGUAACGUGUCUCCCGCCUAAGGAGAGGACUGCGGGUUCGAGUCCCGUAUGGAACG [C4G A14G C24U U32G A43G C66U]	≤ 0.5
GUUGCGUUGGCGUCAUGGUAACGCGUCUCCCUCCUAAGGAGAAGACUAUGGGUUCGAGUCCCGUACGGAACG [C4G A14C G48A C49U]	≤ 0.5
GUUGCGUUGGCGUGAUGGUAACGCGUCUCCCUCCUAAGGAGAACACAGCGGGUUCGAGUCCCGUACGGAACG [C4G A14G G44C U47A]	≤ 0.5
GUUGCGUUGGCGUACUGGUAACGCGUCUCCCUCCUAAGGAGAAGAAUGCGGGUUCGAGUCCCGUACAGAACG [C4G A15C C46A G67A]	≤ 0.5
GUUGCGUUGGCGUCAUGGUAACGCGUCUCCCUCCUAAGGAGAAGACCGCGGGUUCGAGUCCCGUACGGAACG [C4G A14C U47C]	≤ 0.5
GUUGCGUUGGCGUAGUGGUAACGCGUCUCCCUCCUAUGGCGAAGACUACCGGUUCGAGUCCCGUACGGAACG [C4G A15G A37U A40C G48A G50C]	0.515
GUUGCGUUGGCGUCAUGGUCACGCGUCUCCCUCCUAAGGGGAACACUGCGGGCUAGAGUCCCGUUCGGAACG [C4G A14C A20C A40G G44C U53C C55A A65U]	≤ 0.5
GUUGCGUUGGCGUUAUGGUAACGCGUCUCCCUCCUAAGGAGAAGACUGCGGGUUCGAGUCCCGUAUGGAACG [C4G A14U C66U]	≤ 0.5

Variant	yeast fitness
GUUACGUUGGCGUAAUGGUAACGCGUCUCCCUCCUAAGGAGAAGACAGCGGGUUCGAGUCUCGUACGGAACG [C4A U47A C61U]	0.545
GUUGCGUUGGCGUGAUGGUAACGCGCCUCCCUCCUGCGGAGAAGACUGCGGGUUCGAGUCCCGUACGGAACG [C4G A14G U26C A36G A37C]	≤ 0.5
GUUACGUUGGCGUAAUGGUAACGCGUCUCCCCCCUAAGGAGAAGACUGCGGGUUCGAGUCCCGUACAGAACG [C4A U32C G67A]	0.655
GUUGCGUUGGCGUAGUGGUAACACGUCUCCCUCGUAAGGAGAAGACUGCGGGUUCGAGUCCCGUACGGAACG [C4G A15G G23A C34G]	0.538
GUUGCGUUGGCGUCAUGGUAACGCCUCUCCCUCCUAAGGAGAAGACUGCGGGUACGAGUCCCGUAGGGAACG [C4G A14C G25C U54A C66G]	≤ 0.5
GUUGCGUUGGCGUCAUGGUAACGCCUCUCCCUCCUAAGGAGAAGACUGCGGGUUCGAGUCCCGUACGGAACG [C4G A14C G25C]	0.8
GUUACGUUGGCGUAAUGGUAACGCGUCUCCCUCCUAAGGAGAAGACAGCGGGUUCGAGUCCCGUACGGAACG [C4A U47A]	0.857
GUUACGUUGGCGUAAUGGUAACGCGUCUCCCUCCUAAGGAGAAGACGGCGGGUUCGAGUCCCGUACGGAACG [C4A U47G]	0.686
GUUGCGUUGGCGUAGUGGUAACGCGUCUACCUCUUAAGGAGAAGACUGCGGGUUCGAGUCCCGUAGGGAACG [C4G A15G C29A C34U C66G]	≤ 0.5
GUUACGUUGGCGUAAUGGUAACGCGUCUCCCUCCUAAGGAGAAGACUGCGGGUUCGAGUCCCGGACGGAACG [C4A U64G]	0.641
GUUACGUUGGCGUAAUGGUAACGCGUCUCCCUCCUAAGGAGAAGACUGCGGGUUCGAGUCCCGCACGGAACG [C4A U64C]	0.923
GUUGCGUUGGCGUACUGGUAACGCGUCUGCCUCCUAAGGAGAAGACUACGGGUUCGAGUCCCGUACGGAACG [C4G A15C C29G G48A]	≤ 0.5
GUUGCGUUGGCGUACUGGAAACGCGUCUCCCUCCUAAGGAGAAGACUGCGGGUUCGAGUCCCGUACGGAACG [C4G A15C U19A]	≤ 0.5
GUUGCGUUGGCGUGAUGGUAACGCGUCUCCCUCCUAAGGAGAAGACUGCGGGUUCGAGUCCCGUACGGUACG [C4G A14G A69U]	0.52
GUUGCGUUGGCGUGAUGGUAACGCGUCUCCCUCCUAAGGAGAAGACUGCGGGUUCGAGUCCCGUACGGCACG [C4G A14G A69C]	0.508
GUUACGUUGGCGUAAUGGUAACGCGUCUCCCCCCUAAGGAGAAGACUGCGGGUUCGACUCCCGUACGGAACG [C4A U32C G58C]	0.588
GUUGCGUUGGCGUGAUGGUAACGCGUCUCCCUCCUAAGGAGAAGACUGCGGGUUCGAGUCCCGUACGAAACG [C4G A14G G68A]	0.59
GUUACGUUGGCGUAAUGGUAACGCGUCUCCCUCCUAAGGAGAAGACUGCGGGCUCGAGUCCCGUACGCAACG [C4A U53C G68C]	0.553
GUUGCGUUGGCGUUAUGGUAACGGGUCUCCGUCCUAAGGAGAAGACUGCGGGUUCGAGUCGCGUACGGAACG [C4G A14U C24G C31G C61G]	≤ 0.5
